Test results published in ChEMBL document CHEMBL1155278, “3,4-Diaryl-isoxazoles and -imidazoles as potent dual inhibitors of p38alpha mitogen activated protein kinase and casein kinase 1delta” (J Med Chem, 2009).

How the values were obtained:
[1] = target: Ephrin type-B receptor 3 (Homo sapiens) (UniProt P54753); assay: Inhibition of EPHB3 assessed as residual activity at 0.1 uM by Cherenkov counting relative to control
In short: (§1)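 Single-concentration screen at 0.1 µM across a panel of 76 protein kinases. Each kinase was run at an ATP concentration approximating its ATP Km. Results are % mean residual activity versus control assays without compound (n = 3 ± SD).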

[2] = target: T1, Dual specificity tyrosine-phosphorylation-regulated kinase 3 (Homo sapiens) (UniProt O43781); assay: Inhibition of DYRK3 assessed as residual activity at 0.1 uM by Cherenkov counting relative to control in presence of 5 uM ATP; in short: as §1
T1 sequence (whole entry): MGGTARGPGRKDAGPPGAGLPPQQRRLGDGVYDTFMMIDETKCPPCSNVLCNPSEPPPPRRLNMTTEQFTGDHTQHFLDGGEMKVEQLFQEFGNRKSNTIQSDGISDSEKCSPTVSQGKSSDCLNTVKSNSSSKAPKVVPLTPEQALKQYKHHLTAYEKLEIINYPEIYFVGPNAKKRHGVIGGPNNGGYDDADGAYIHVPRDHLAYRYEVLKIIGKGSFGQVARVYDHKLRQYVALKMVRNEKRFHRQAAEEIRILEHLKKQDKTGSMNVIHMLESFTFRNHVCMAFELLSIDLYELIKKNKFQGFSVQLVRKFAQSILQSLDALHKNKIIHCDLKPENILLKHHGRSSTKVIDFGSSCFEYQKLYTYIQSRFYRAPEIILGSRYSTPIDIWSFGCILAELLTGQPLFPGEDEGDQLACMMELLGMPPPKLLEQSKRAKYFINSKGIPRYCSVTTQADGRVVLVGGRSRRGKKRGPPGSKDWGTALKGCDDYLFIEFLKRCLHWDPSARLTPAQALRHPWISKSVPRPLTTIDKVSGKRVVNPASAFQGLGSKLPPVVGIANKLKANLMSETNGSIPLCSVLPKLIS

[3] = target: Tyrosine-protein kinase Yes (Homo sapiens) (UniProt P07947); assay: Inhibition of YES1 assessed as residual activity at 0.1 uM by Cherenkov counting relative to control in presence of 20 uM ATP
Sequence of Tyrosine-protein kinase Yes (Homo sapiens) (P07947 2-543 limits assumed): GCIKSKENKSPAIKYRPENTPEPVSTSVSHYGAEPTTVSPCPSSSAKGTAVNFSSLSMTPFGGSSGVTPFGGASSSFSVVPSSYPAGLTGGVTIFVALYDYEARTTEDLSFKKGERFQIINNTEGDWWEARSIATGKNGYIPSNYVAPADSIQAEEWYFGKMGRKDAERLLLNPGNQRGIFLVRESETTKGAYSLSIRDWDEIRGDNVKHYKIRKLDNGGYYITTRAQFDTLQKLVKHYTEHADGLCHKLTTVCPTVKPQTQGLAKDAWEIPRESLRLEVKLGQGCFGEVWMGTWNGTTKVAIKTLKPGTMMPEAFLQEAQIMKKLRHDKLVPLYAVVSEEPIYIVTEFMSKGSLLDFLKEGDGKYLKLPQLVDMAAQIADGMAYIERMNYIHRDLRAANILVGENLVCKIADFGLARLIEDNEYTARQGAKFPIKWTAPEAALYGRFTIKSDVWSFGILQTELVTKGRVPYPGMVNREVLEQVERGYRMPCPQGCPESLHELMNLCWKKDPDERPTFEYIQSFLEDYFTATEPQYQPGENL
In short: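 Single-concentration screen at 0.1 μM in a 76-kinase panel. ATP for each kinase was set near its Km for ATP. Residual activity is given as a percentage of control assays without compound, mean of n = 3 ± SD.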

[4] = Inhibition of AMPK assessed as residual activity at 0.1 uM by Cherenkov counting relative to control in presence of 50 uM ATP; in short: as §1
[5] = Inhibition of PHK assessed as residual activity at 0.1 uM by Cherenkov counting relative to control
In short: (§2)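 Single-concentration selectivity screen at 0.1 μM against a panel of 76 protein kinases. Each kinase was run at an ATP level approximating its Km for ATP. Output is mean residual activity as % of the control assay without compound, n = 3 ± SD.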

[6] = target: Casein kinase I isoform delta (Homo sapiens, UniProt P48730); assay: Inhibition of recombinant CK1delta kinase domain by Cherenkov counting
[7] = target: T2, Inhibitor of nuclear factor kappa-B kinase subunit epsilon (Homo sapiens) (UniProt Q14164); assay: Inhibition of IKKepsilon assessed as residual activity at 0.1 uM by Cherenkov counting relative to control in presence of 50 uM ATP; in short: as §1
T2 sequence (whole entry): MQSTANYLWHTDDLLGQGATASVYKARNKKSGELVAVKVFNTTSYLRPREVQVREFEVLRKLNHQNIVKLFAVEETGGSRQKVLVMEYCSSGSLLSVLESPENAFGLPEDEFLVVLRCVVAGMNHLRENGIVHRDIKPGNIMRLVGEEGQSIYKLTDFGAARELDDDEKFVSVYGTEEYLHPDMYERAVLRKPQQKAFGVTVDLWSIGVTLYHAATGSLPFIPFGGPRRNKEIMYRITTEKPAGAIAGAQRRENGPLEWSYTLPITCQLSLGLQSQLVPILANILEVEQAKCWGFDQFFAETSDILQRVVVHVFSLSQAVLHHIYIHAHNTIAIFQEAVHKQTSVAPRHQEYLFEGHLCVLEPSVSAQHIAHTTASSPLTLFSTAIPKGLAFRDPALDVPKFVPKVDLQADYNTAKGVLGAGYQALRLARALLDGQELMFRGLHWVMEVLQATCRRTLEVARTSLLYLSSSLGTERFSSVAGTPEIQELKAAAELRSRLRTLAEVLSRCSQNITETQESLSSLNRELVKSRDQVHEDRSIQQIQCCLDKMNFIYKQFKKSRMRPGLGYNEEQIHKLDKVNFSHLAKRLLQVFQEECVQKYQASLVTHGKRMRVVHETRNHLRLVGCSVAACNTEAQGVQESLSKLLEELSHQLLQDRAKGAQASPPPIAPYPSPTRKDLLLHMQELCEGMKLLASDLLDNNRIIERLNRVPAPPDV

[8] = target: Serine/threonine-protein kinase Nek6 (Homo sapiens) (UniProt Q9HC98); assay: Inhibition of NEK6 assessed as residual activity at 0.1 uM by Cherenkov counting relative to control in presence of 50 uM ATP; in short: as §2
Sequence of Serine/threonine-protein kinase Nek6 (Homo sapiens) (Q9HC98 whole entry): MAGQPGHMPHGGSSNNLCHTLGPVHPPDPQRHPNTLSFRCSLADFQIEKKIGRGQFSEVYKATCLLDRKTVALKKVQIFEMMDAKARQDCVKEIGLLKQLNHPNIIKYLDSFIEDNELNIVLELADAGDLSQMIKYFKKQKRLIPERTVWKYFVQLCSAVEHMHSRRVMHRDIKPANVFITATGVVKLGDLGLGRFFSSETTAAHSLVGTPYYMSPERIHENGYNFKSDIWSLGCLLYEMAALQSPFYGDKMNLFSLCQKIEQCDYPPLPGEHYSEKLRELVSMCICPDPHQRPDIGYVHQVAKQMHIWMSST

[9] = target: Tyrosine-protein kinase BTK (Homo sapiens) (UniProt Q06187); assay: Inhibition of BTK assessed as residual activity at 0.1 uM by Cherenkov counting relative to control in presence of 50 uM ATP; in short: as §1
Sequence of Tyrosine-protein kinase BTK (Homo sapiens) (Q06187 whole entry): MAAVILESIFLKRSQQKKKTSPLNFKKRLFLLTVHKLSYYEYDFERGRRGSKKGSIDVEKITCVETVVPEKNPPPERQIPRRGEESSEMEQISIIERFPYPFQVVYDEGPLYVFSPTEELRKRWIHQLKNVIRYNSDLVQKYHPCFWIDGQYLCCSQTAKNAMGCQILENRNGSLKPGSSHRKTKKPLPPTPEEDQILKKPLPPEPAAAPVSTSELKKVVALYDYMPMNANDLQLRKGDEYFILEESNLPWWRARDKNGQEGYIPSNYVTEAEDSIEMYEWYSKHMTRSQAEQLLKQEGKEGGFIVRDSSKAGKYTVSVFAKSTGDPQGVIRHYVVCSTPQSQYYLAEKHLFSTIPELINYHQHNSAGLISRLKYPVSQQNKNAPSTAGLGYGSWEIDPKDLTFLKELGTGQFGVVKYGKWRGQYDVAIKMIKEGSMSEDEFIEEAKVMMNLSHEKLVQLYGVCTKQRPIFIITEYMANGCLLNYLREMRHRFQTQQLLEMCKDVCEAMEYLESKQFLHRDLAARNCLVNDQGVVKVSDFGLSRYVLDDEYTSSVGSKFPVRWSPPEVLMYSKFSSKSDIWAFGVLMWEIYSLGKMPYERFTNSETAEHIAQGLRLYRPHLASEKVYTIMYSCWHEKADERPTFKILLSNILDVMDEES

[10] = target: Serine/threonine-protein kinase pim-1 (Homo sapiens) (UniProt P11309); assay: Inhibition of PIM1 assessed as residual activity at 10 uM by Cherenkov counting relative to control in presence of 20 uM ATP
Sequence of Serine/threonine-protein kinase pim-1 (Homo sapiens) (P11309 whole entry, looked up): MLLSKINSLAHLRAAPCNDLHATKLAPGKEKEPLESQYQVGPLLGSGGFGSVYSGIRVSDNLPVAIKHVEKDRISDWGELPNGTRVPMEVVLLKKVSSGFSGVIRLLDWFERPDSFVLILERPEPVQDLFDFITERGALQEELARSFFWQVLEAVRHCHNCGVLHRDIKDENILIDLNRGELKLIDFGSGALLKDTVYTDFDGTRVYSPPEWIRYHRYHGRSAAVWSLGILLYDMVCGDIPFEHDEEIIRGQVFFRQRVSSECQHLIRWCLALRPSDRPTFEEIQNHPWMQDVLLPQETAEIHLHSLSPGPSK

[11] = target: Ribosomal protein S6 kinase beta-1 (Homo sapiens) (UniProt P23443); assay: Inhibition of S6K1 assessed as residual activity at 10 uM by Cherenkov counting relative to control in presence of 20 uM ATP
Sequence of Ribosomal protein S6 kinase beta-1 (Homo sapiens) (P23443 whole entry, looked up): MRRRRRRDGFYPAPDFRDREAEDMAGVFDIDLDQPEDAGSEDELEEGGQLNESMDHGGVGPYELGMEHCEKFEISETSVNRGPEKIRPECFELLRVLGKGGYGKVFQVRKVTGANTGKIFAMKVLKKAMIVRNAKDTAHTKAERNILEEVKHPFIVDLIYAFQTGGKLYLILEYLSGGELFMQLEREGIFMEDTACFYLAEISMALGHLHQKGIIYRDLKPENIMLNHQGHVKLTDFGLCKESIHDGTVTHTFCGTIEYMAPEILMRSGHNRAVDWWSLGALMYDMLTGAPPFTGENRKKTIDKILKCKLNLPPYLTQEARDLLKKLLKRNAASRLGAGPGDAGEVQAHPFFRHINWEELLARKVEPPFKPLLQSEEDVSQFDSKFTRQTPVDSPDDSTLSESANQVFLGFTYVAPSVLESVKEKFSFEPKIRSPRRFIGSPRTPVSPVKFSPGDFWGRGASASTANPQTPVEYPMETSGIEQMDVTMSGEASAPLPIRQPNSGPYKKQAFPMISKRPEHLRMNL
In short: (§3)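 Single-concentration profiling at 10 μM in a 78-kinase panel. Kinase activity is expressed as a percentage of control assays run without compound.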

[12] = target: Homeodomain-interacting protein kinase 2 (Homo sapiens) (UniProt Q9H2X6); assay: Inhibition of HIPK2 assessed as residual activity at 10 uM by Cherenkov counting relative to control in presence of 5 uM ATP
In short: (§4)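 Single-point profiling at 10 µM in a panel of 78 protein kinases. Kinase activity is expressed as a percentage relative to control assays without compound.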

[13] = target: Serine/threonine-protein kinase 26 (Homo sapiens) (UniProt Q9P289); assay: Inhibition of MST4 assessed as residual activity at 10 uM by Cherenkov counting relative to control in presence of 20 uM ATP
Sequence of Serine/threonine-protein kinase 26 (Homo sapiens) (Q9P289 2-416 limits assumed): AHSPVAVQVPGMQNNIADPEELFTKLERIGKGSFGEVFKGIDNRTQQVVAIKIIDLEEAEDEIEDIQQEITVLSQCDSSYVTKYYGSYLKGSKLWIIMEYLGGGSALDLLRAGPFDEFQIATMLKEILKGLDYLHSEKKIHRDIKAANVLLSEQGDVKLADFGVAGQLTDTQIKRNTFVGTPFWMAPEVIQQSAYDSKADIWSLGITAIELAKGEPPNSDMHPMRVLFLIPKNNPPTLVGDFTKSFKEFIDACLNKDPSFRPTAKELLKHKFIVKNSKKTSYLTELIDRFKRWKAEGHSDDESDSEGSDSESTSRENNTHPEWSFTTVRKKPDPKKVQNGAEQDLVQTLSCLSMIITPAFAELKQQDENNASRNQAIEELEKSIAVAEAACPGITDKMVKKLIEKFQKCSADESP

[14] = target: Serine/threonine-protein kinase N2 (Homo sapiens) (UniProt Q16513); assay: Inhibition of PRK2 assessed as residual activity at 10 uM by Cherenkov counting relative to control in presence of 5 uM ATP; in short: as §3
Sequence of Serine/threonine-protein kinase N2 (Homo sapiens) (Q16513 whole entry, looked up): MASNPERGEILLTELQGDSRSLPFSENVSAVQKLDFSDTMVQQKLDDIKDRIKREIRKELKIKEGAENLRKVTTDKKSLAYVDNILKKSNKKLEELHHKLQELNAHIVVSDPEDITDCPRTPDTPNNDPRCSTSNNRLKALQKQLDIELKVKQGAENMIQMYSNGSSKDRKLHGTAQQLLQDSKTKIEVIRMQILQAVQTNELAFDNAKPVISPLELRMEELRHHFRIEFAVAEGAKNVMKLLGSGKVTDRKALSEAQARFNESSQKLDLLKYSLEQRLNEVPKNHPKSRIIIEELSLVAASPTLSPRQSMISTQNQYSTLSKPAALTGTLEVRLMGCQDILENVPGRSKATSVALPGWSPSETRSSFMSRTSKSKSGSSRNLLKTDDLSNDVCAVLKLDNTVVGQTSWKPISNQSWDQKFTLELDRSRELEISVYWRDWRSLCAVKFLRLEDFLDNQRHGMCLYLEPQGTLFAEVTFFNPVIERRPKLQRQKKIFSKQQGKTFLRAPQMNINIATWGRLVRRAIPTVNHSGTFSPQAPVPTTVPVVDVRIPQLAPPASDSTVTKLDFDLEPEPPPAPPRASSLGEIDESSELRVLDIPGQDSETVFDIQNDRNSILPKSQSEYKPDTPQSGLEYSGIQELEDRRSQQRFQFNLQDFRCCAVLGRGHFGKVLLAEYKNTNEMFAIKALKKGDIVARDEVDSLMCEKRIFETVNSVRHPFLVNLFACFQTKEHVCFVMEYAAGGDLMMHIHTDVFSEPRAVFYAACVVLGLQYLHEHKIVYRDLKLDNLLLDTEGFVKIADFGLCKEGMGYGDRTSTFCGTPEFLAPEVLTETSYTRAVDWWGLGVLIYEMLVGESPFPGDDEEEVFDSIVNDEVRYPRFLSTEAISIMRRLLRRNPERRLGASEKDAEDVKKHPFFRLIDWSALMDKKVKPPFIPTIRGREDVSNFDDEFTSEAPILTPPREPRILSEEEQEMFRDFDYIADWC

[15] = target: Cyclin-dependent kinase 2/cyclin A (Homo sapiens) (UniProt P24941+P20248+P78396); assay: Inhibition of CDK2/cyclin A assessed as residual activity at 10 uM by Cherenkov counting relative to control in presence of 20 uM ATP; assay type: protein-complex assay; in short: as §4

Sequence of Ephrin type-B receptor 3 (Homo sapiens) (P54753 whole entry): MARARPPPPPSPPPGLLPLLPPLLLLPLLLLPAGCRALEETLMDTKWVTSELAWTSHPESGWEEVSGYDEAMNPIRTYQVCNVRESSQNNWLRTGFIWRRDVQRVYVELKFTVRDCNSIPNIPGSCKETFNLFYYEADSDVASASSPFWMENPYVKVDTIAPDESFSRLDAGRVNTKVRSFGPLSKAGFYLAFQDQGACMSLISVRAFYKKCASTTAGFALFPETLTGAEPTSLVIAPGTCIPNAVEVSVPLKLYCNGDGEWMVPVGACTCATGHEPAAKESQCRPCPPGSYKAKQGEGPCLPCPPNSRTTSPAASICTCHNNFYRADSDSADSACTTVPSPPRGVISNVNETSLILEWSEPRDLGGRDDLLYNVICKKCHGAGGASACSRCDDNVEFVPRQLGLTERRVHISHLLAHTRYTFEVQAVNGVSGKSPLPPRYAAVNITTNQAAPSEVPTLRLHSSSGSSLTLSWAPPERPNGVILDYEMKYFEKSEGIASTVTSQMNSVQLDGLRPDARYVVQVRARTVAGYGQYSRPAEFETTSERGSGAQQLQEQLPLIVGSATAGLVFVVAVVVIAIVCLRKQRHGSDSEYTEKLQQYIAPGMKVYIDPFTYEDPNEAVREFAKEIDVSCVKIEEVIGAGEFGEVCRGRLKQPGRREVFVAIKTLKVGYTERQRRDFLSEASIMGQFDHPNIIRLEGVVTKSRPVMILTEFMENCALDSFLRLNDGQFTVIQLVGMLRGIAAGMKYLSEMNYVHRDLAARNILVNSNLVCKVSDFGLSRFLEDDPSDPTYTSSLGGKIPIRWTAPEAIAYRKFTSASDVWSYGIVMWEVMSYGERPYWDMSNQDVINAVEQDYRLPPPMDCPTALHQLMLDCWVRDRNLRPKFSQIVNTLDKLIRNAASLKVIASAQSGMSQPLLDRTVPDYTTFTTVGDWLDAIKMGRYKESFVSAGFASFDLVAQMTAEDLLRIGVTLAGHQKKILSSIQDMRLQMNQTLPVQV

COc1ccc(/C=C/C(=O)Nc2cc(-c3[nH]c(SC)nc3-c3ccc(F)cc3)ccn2)c(OC)c1
Activity [1]: 94%
Activity [2]: 104%
Activity [3]: 24%
Activity [4]: 92%
Activity [5]: 99%
IC50 [6]: 4 nM
Activity [7]: 97%
Activity [8]: 90%
Activity [9]: 92%

COc1ccc(/C=C/C(=O)Nc2cc(-c3[nH]c([S+](C)[O-])nc3-c3ccc(F)cc3)ccn2)c(OC)c1 (stereo not given)
Activity [1]: 95%
Activity [2]: 90%
Activity [3]: 14%
Activity [4]: 99%
Activity [5]: 102%
IC50 [6]: 5 nM
Activity [7]: 90%
Activity [8]: 111%
Activity [9]: 105%

CC(C)c1noc(-c2ccc(F)cc2)c1-c1ccncc1
Activity [10]: 89%
Activity [11]: 98%
Activity [12]: 103%
Activity [13]: 102%
Activity [14]: 98%
Activity [15]: 98%

CC(C)c1onc(-c2ccc(F)cc2)c1-c1ccncc1
Activity [10]: 100%
Activity [11]: 89%
Activity [12]: 103%
Activity [13]: 88%
Activity [14]: 88%
Activity [15]: 96%
